Measurements pooled from the literature.
Compare with care: the assays were run in different laboratories. pEC50, pIC50: −log10 of the molar value.

Compound | cell line | test | conditions | measurement | result
C=C(F)C(=O)N1CCN(c2nc(OC[C@@H]3CCCN3C)nc3c2CCN(c2cccc4cccc(Cl)c24)C3)C[C@@H]1CC#N | SNU1 | cell growth or viability, ATP luminescence | 3D culture | pIC50 | < 6.00
C=CC(=O)NC1CCN(c2ncc3ncnc(Nc4ccc(Oc5ccc6c(c5)ncn6C)c(C)c4)c3n2)CC1 | ABC-1 | cell growth or viability | – | pEC50 | 6.02
C=CC(=O)c1cccnc1Nc1cccc(C(F)(F)F)c1 | NCI-H226 | cell growth or viability, CCK-8 | 72 h | GI50 | 29.1 µM
CN(C)C(=O)c1cc2cnc(Nc3ccc(N4CCNCC4)cn3)nc2n1C1CCCC1 | human Neutrophil | superoxide release, inhibitor | – | pIC50 | 6.08
O=C(NO)c1ccc(CNc2nc3cccc(-c4ccc5c(c4)OCO5)n3n2)cc1 | NCI-H226 | cell growth or viability, SRB | – | GI50 | 0.58 µM
C=CC(=O)c1cccnc1Nc1cc(C(F)(F)F)ccc1OC | NCI-H226 | cell growth or viability, CCK-8 | 72 h | GI50 | 16.2 µM
CC(C)c1ccccc1[C@@H]1CCCN1C1CC2(CCN(c3ccc(C(=O)NS(=O)(=O)c4ccc(NC[C@H]5CC[C@](C)(O)CC5)c([N+](=O)[O-])c4)c(Oc4cnc5[nH]ccc5c4)c3)CC2)C1 | SU-DHL-8 | cell growth or viability, ATP luminescence | 48 h | pIC50 | 5.35
O=C(O)c1ccccc1Nc1cccc(C(F)(F)F)c1 | NCI-H226 | cell growth or viability, CCK-8 | 72 h | GI50 | > 40 µM
O=C(O)c1ccc2c(c1)nc(Nc1cccc(Cl)c1)c1ccncc12 | NCI-H226 | cell growth or viability, crystal violet | 48 h | pIC50 | 5.24
